Assay results from ChEMBL document CHEMBL3232947, “Inhibitory effect of turmeric curcuminoids on FLT3 expression and cell cycle arrest in the FLT3-overexpressing EoL-1 leukemic cell line” (J Nat Prod, 2014).

Columns and labels:
EOL1 [1] = experiment: Reduction in Flt3 protein level in human EOL-1 cells at 15 uM after 24 hrs by Western blot analysis; assay type: functional; settings: EOL1, 24 h
Summary of the method: (§1)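 Treated EoL-1 lysed in RIPA buffer, protein by Folin-Lowry, resolved on 12% SDS-PAGE; probed with rabbit polyclonal anti-FLT3 or anti-STAT5A (1:500) and anti-GAPDH (1:1000), HRP anti-rabbit secondary, chemiluminescence. Band intensities normalized to GAPDH and compared with vehicle control; mean ± SEM, three independent experiments.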

[2] = Cytotoxicity against human EOL-1 cells after 48 hrs by MTT assay; assay type: functional, cell-based; settings: EOL1, 48 h
Summary of the method: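 Cells seeded at 5.0 × 10^4/well, preincubated 24 h at 37 °C, then exposed to 1.56–50 μM for 48 h (0.1% DMSO vehicle); MTT 4 h at 37 °C, formazan dissolved in DMSO, A578 (ref 630 nm). IC50 = lowest concentration giving 50% growth reduction vs vehicle; mean ± SEM, three independent experiments in triplicate.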

EOL1 [3] = experiment: Reduction in Flt3 protein level in human EOL-1 cells at 15 uM after 48 hrs by Western blot analysis; assay type: functional; settings: EOL1, 48 h; summary of the method: as §1
EOL1 [4] = experiment: Reduction in Flt3 protein level in human EOL-1 cells after 12 hrs by Western blot analysis; assay type: functional, cell-based; summary of the method: as §1
[5] = Cell cycle arrest in human EOL-1 cells assessed as accumulation at G0/G1 phase after 12 hrs by flow cytometry relative to control; settings: EOL1
[6] = Antiproliferative activity against human EOL-1 cells at 5 uM after 12 hrs by trypan blue exclusion assay; assay type: functional, EOL1
Summary of the method: (§2)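 EoL-1 cells (RPMI-1640, 10% fetal calf serum, L-glutamine, penicillin/streptomycin) exposed 12 h; viable counts by trypan blue exclusion over time; growth rate (cells/h) taken as slope of cell number vs incubation time, compared with vehicle-control growth rate.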

[7] = Cell cycle arrest in human EOL-1 cells assessed as accumulation at G0/G1 phase at 4 uM after 24 hrs by flow cytometry (reference value: 54 %); assay type: functional, cell-based; settings: EOL1
[8] = Cell cycle arrest in human EOL-1 cells assessed as accumulation at G0/G1 phase at 4 uM after 12 hrs by flow cytometry (reference value: 54 %); assay type: functional, cell-based; settings: EOL1
[9] = Antiproliferative activity against human EOL-1 cells at 4 uM after 12 hrs by trypan blue exclusion assay; assay type: functional, EOL1; summary of the method: as §2
EOL1 [10] = experiment: Reduction in Flt3 protein level in human EOL-1 cells at 3 uM after 12 hrs by Western blot analysis; assay type: functional; settings: EOL1, 12 h; summary of the method: as §1
EOL1 [11] = experiment: Reduction in STAT5A protein level in human EOL-1 cells at 4 uM after 12 hrs by Western blot analysis; assay type: functional; settings: EOL1, 12 h; summary of the method: as §1
EOL1 [12] = experiment: Reduction in Flt3 protein level in human EOL-1 cells at 5 uM after 12 hrs by Western blot analysis; assay type: functional; settings: EOL1, 12 h; summary of the method: as §1
EOL1 [13] = experiment: Reduction in STAT5A protein level in human EOL-1 cells at 3 uM after 12 hrs by Western blot analysis; assay type: functional; settings: EOL1, 12 h; summary of the method: as §1
EOL1 [14] = experiment: Reduction in Flt3 protein level in human EOL-1 cells at 4 uM after 12 hrs by Western blot analysis; assay type: functional; settings: EOL1, 12 h; summary of the method: as §1
[15] = Cell cycle arrest in human EOL-1 cells assessed as accumulation at G0/G1 phase at 3 uM after 12 hrs by flow cytometry (reference value: 54 %); assay type: functional, cell-based; settings: EOL1
EOL1 [16] = experiment: Reduction in STAT5A protein level in human EOL-1 cells at 5 uM after 12 hrs by Western blot analysis; assay type: functional; settings: EOL1, 12 h; summary of the method: as §1
[17] = Antiproliferative activity against human EOL-1 cells at 3 uM after 12 hrs by trypan blue exclusion assay; assay type: functional, EOL1; summary of the method: as §2
EOL1 [18] = experiment: Reduction in Flt3 protein level in human EOL-1 cells at 4 uM after 48 hrs by Western blot analysis; assay type: functional; settings: EOL1, 48 h; summary of the method: as §1
EOL1 [19] = experiment: Reduction in STAT5A protein level in human EOL-1 cells after 12 hrs by Western blot analysis; assay type: functional, cell-based; summary of the method: as §1
[20] = Cell cycle arrest in human EOL-1 cells assessed as accumulation at G0/G1 phase at 5 uM after 12 hrs by flow cytometry (reference value: 54 %); assay type: functional, cell-based; settings: EOL1
EOL1 [21] = experiment: Reduction in Flt3 protein level in human EOL-1 cells at 4 uM after 24 hrs by Western blot analysis; assay type: functional; settings: EOL1, 24 h; summary of the method: as §1
[22] = Cell cycle arrest in human EOL-1 cells assessed as accumulation at G0/G1 phase at 4 uM after 48 hrs by flow cytometry (reference value: 54 %); assay type: functional, cell-based; settings: EOL1
EOL1 [23] = experiment: Reduction in Flt3 protein level in human EOL-1 cells at 10 uM after 12 hrs by Western blot analysis; assay type: functional; settings: EOL1, 12 h; summary of the method: as §1
EOL1 [24] = experiment: Reduction in Flt3 protein level in human EOL-1 cells at 10 uM after 24 hrs by Western blot analysis; assay type: functional; settings: EOL1, 24 h; summary of the method: as §1
EOL1 [25] = experiment: Reduction in Flt3 protein level in human EOL-1 cells at 10 uM after 48 hrs by Western blot analysis; assay type: functional; settings: EOL1, 48 h; summary of the method: as §1

O=C(/C=C/c1ccc(O)cc1)CC(=O)/C=C/c1ccc(O)cc1 [BISDEMETHOXYCURCUMIN]
inhibition at 15 µM (EOL1 [1]): 26% | IC50 [2]: 22.3 µM | inhibition at 15 µM (EOL1 [3]): 3%

COc1cc(/C=C/C(=O)CC(=O)/C=C/c2ccc(O)c(OC)c2)ccc1O [CURCUMIN]
inhibition (EOL1 [4]): Dose-dependent effect | Activity [5]: Dose-dependent effect | Activity [6]: 58% | Activity [7]: 58% | Activity [8]: 71% | Activity [9]: 25% | IC50 [2]: 6.7 µM | inhibition at 3 µM (EOL1 [10]): 17% | inhibition at 4 µM (EOL1 [11]): 44% | inhibition at 5 µM (EOL1 [12]): 70% | inhibition at 3 µM (EOL1 [13]): 13% | inhibition at 4 µM (EOL1 [14]): 37% | Activity [15]: 66% | inhibition at 5 µM (EOL1 [16]): 82% | Activity [17]: 17% | inhibition at 4 µM (EOL1 [18]): 12% | inhibition (EOL1 [19]): Dose-dependent effect | Activity [20]: 75% | inhibition at 4 µM (EOL1 [21]): 33% | Activity [22]: 54%

COc1cc(/C=C/C(O)=C/C(=O)/C=C/c2ccc(O)cc2)ccc1O [DEMETHOXYCURCUMIN]
IC50 [2]: 15.6 µM | inhibition at 10 µM (EOL1 [23]): 4% | inhibition at 10 µM (EOL1 [24]): 32% | inhibition at 10 µM (EOL1 [25]): 46%
